Source: PubChem (Broad Institute)
T cruzi intra = intracellular Trypanosoma cruzi inhibition. intracellular Trypanosoma cruzi in host cells, plate reader. activity score (inhibition), % at 5.01 µM. actives 4.9% (n = 22,000). AID 651903; in the data active means activity score above about 55%; inconclusive means no clear call, values can overlap the other calls;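 further: parasites and compound incubated about four days before reading; 0% = median of neutral control wells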
A1 apoptosis 2 = compounds inhibiting A1, read as caspase activation; 24,000 tested, under 10 active; MEF A1-2A-BIM cells, caspase-Glo luminescence, 3 h; percent of clofoctol response, DMSO zero; caspase activation, % (concentration not given with the values); in the data active means caspase activation above about 5.9%; inconclusive means no clear call, values can overlap the other calls; inactive means below about 2.2%
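Evaluation: Caspase-3/7 activity from luminescence increase | Assay system: A1-2A-BIM mouse embryonic fibroblasts | Quantity: 2500 MEF cells/well | Medium: RPMI-1640 plus 10% FBS | Detection: Caspase-Glo 3/7 luminescence, 1 h at room temperature | Dosing: 50 nL compound per well, pinned | Timing: Cells settled overnight, compound exposure 3 h at 37 °C, 5% CO2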
INS-1E ATP HTS = rescue of cytokine-induced death in INS-1E beta cells; INS-1E cytokine-induced death, ATP luminescence, 48 h; normalised: neutral wells 0, positive control 100; protection from cytokine-induced ATP loss, % at 10 µM; actives 0.1% (n = 20,000); AID 488910;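 active means mean replicate protection from cytokine-induced ATP loss at least 50% and at least 75% of replicates each reaching 50%; inconclusive means meets only one of the two criteria, mean or replicate share; inactive means fails both the mean and replicate share criteria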
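Assay system – rat INS-1E insulinoma cell line · Quantity – 8000 cells per well · Buffer or medium – RPMI without phenol red, 5% FBS · Schedule – 48 h co-treatment, 10 min post-lysis read · Technique – luminescent ATP assay (CellTiter-Glo)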
* hit, by the source's call; ? = inconclusive; / = no result given. Shown is part of a subset that was picked to be rich in hits.

SMILES	T cruzi intra	A1 apoptosis 2	INS-1E ATP HTS
COc1ccc(S(=O)(=O)Nc2ccc3c(c2)CC(=O)N([C@H](C)CO)C[C@@H](C)[C@@H](CN(C)S(=O)(=O)c2ccccc2)O3)cc1	74.2*	0.6	7.1
C[C@H](CO)N1C[C@H](C)[C@H](CN(C)S(=O)(=O)c2ccc(F)cc2)Oc2ncc(-c3cccc(C(F)(F)F)c3)cc2C1=O	88.7*	-0.8	/
O=C(O)CCCCCCC(=O)N/N=C/c1ccc[nH]1	-36.4	/	-1.8
C[C@@H]1CN([C@H](C)CO)C(=O)Cc2cc(N(C)C)ccc2O[C@H]1CN(C)Cc1ccc(C(F)(F)F)cc1	64.0*	0.3	19.6
C[C@H](CO)N1C[C@H](C)[C@H](CN(C)CC2CCCCC2)Oc2ccc(NC(=O)Nc3ccc(F)cc3)cc2CC1=O	41.8	0.3	4.9
C[C@H]1CN([C@@H](C)CO)C(=O)c2cccc(NC(=O)c3ccncc3)c2O[C@H]1CN(C)Cc1ccncc1	-17.9	/	10.7
C[C@@H]1CN([C@H](C)CO)C(=O)c2cc(NC(=O)c3ccncc3)ccc2O[C@@H]1CN(C)Cc1ccc(Cl)c(Cl)c1	-1.4	-0.2	-4.3
C[C@@H]1CN([C@@H](C)CO)C(=O)c2cccc(NS(=O)(=O)c3ccc(Cl)cc3)c2O[C@@H]1CN(C)Cc1ccc(Oc2ccccc2)cc1	66.5*	0.1	-87.3
C[C@@H]1CN([C@H](C)CO)C(=O)c2cccc(NC(=O)c3nc4ccccc4s3)c2O[C@H]1CN(C)C(=O)Nc1ccc(F)cc1	-20.7	0.3	6.2
C[C@@H]1CN([C@@H](C)CO)C(=O)Cc2cc(NC(=O)Nc3ccc(C(F)(F)F)cc3)ccc2O[C@@H]1CN(C)Cc1ccc2c(c1)OCO2	58.3*	/	-34.6
C[C@H]1CN([C@@H](C)CO)C(=O)c2cccc(NC(=O)C3CCCCC3)c2O[C@@H]1CN(C)S(=O)(=O)c1ccccc1	5.4	/	1.6
Cc1ccc(S(=O)(=O)Nc2ccc3c(c2)CC(=O)N([C@@H](C)CO)C[C@@H](C)[C@@H](CN(C)S(=O)(=O)c2cccs2)O3)cc1	37.7	/	-0.5
C[C@H](CO)N1C[C@H](C)[C@H](CN(C)S(=O)(=O)c2cccs2)Oc2c(NC(=O)c3nc4ccccc4s3)cccc2C1=O	75.5*	0.3	-16.4
C[C@@H]1CN([C@@H](C)CO)C(=O)Cc2cc(NC(=O)Nc3ccc(C(F)(F)F)cc3)ccc2O[C@H]1CN(C)Cc1ccccc1	/	-0.3	/
C[C@@H]1CN([C@@H](C)CO)C(=O)Cc2cc(NC(=O)NC3CCCCC3)ccc2O[C@@H]1CN(C)Cc1ccc(Cl)c(Cl)c1	50.3	/	-59.4
CO[C@H]1O[C@H](CO)[C@@H](OC(=O)Nc2ccc3c(c2)OCO3)[C@H](OC(=O)Nc2ccccc2)[C@@H]1OC(=O)Nc1ccccc1	/	-1.7	/
COc1ccc(CN(C)C[C@@H]2Oc3ccc(NS(=O)(=O)c4cccs4)cc3CC(=O)N([C@H](C)CO)C[C@H]2C)cc1	15.6	/	4.3
O=C(CCCCCC(=O)N/N=C/c1ccc(O)c2ccccc12)NO	5.3	-0.4	57.3*
C[C@@H]1CN([C@@H](C)CO)C(=O)c2cccc(NC(=O)Nc3cccc4ccccc34)c2O[C@H]1CN(C)C(=O)Nc1ccccc1	9.8	-0.3	2.5
COc1ccc(NC(=O)CN=[N+]=[N-])cc1OC	/	0.5	/
Cc1ccc(S(=O)(=O)N(C)C[C@@H]2Oc3c(NC(=O)Nc4cccc5ccccc45)cccc3C(=O)N([C@@H](C)CO)C[C@H]2C)cc1	-0.1	-0.2	62.1*
CC(C)CNC(=O)[C@@]1(C)c2ccccc2C(=O)N(Cc2cc(F)cc(C(F)(F)F)c2)[C@H]1c1ccc(CO)cc1	/	-1.0	/
COC(=O)[C@@]1(Cc2ccccc2N=[N+]=[N-])N=C(c2ccc(OCCCO)cc2)O[C@H]1c1ccccc1	/	-0.8	/
CC(/C=C/C(=O)NO)=C\c1ccccc1OCc1cn(-c2cccc(C(=O)N3CCN(c4ccccc4)CC3)c2)nn1	/	0.7	/
C[C@H](CO)N1C[C@H](C)[C@H](CN(C)S(=O)(=O)c2cccs2)Oc2c(NC(=O)c3cnccn3)cccc2C1=O	68.7*	/	0.3
SMILES	T cruzi intra	A1 apoptosis 2	INS-1E ATP HTS
C[C@@H]1CN([C@H](C)CO)C(=O)c2cc(NC(=O)Nc3ccc(C(F)(F)F)cc3)ccc2O[C@H]1CN(C)Cc1ccc2c(c1)OCO2	36.5	/	-18.7
O=C1O[C@@H](c2ccccc2)[C@@H](c2ccccc2)N2[C@@H](c3ccccc3OCCO)[C@]3(C(=O)Nc4ccccc43)[C@@H](C(=O)NC[C@H](O)c3ccccc3)[C@H]12	/	-0.1	/
C[C@@H]1CN([C@H](C)CO)C(=O)c2cccc(NC(=O)c3ccncc3)c2O[C@H]1CN(C)Cc1ccc(Cl)c(Cl)c1	75.9*	-0.7	0.8
C[C@@H]1CN([C@@H](C)CO)C(=O)c2cccc(NS(=O)(=O)c3cccs3)c2O[C@@H]1CN(C)C(=O)Nc1ccc(F)cc1	13.7	/	8.6
C=CCOC(=O)C(=O)/C=C/C1CC1	/	2.1	/
O=C(CCCCCCC(=O)Nc1ccccc1O)N/N=C/c1ccc(Br)cc1	4.9	/	-2.8
COc1ccc(S(=O)(=O)N(C)C[C@@H]2Oc3ccc(NS(=O)(=O)c4cccs4)cc3C(=O)N([C@H](C)CO)C[C@@H]2C)cc1	2.5	/	-40.0
C[C@H](CO)N1C[C@H](C)[C@@H](CN(C)Cc2ccccc2)Oc2ccc(NC(=O)Nc3ccc(C(F)(F)F)cc3)cc2CC1=O	/	0.1	/
C=C(C)[C@@H]1CC=C(/C=N/NC(=O)c2ccc(C(=O)NO)cc2)CC1	-5.8	/	17.3
C[C@H]1CCCCO[C@H](CN(C)C(=O)Nc2ccc(C(F)(F)F)cc2)[C@@H](C)CN([C@@H](C)CO)C(=O)c2cc(NC(=O)Nc3ccc(F)cc3)ccc2O1	/	-1.2	/
C[C@@H]1CN([C@@H](C)CO)C(=O)c2cc(N(C)C)ccc2O[C@@H]1CN(C)Cc1ccc(C(=O)Nc2ccccc2N)cc1	61.2*	/	28.0
COC(=O)CCCCCCC(=O)N/N=C/[C@H](O)[C@H](O)[C@@H](O)[C@@H](O)CO	-9.7	-0.1	-8.8
COc1ccc(NC(=O)Nc2cccc3c2O[C@@H](CN(C)Cc2ccc(Oc4ccccc4)cc2)[C@@H](C)CN([C@H](C)CO)C3=O)cc1	63.0*	-1.7	-47.6
C[C@@H]1CN([C@@H](C)CO)C(=O)c2cc(NC(=O)Nc3ccc(C(F)(F)F)cc3)ccc2O[C@H]1CN(C)S(=O)(=O)c1cccs1	70.6*	-0.1	-13.9
C=CCN1Cc2ccccc2[C@H]2OC(c3ccc(OCCCO)cc3)=N[C@@]2(Cc2ccccc2)C1=O	/	-0.8	/
